Data published in ChEMBL document CHEMBL2016452, “Flavones and structurally related 4-chromenones inhibit carbonic anhydrases by a different mechanism of action compared to coumarins” (Bioorg Med Chem Lett, 2012).

Key:
Carbonic anhydrase 12 [1] = biological target: T1, Carbonic anhydrase 12 (Homo sapiens, UniProt O43570); experiment: Inhibition of transmembrane tumor-associated human carbonic anhydrase 12 preincubated for 15 mins by stopped flow CO2 hydration assay
Procedure, shortened: (§1)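 Stopped-flow CO2 hydration, with phenol red 0.2 mM as indicator at 557 nm. Buffer 20 mM Hepes pH 7.5 with 20 mM NaClO4. Initial rates measured over 10–100 s, with uncatalyzed rate subtracted. Inhibitor stock 0.1 mM in water, diluted with assay buffer. Enzyme and inhibitor preincubated 15 min at room temperature. KI by non-linear least squares, mean of at least three determinations.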

Carbonic anhydrase 7 = Carbonic anhydrase 7 (Homo sapiens, UniProt P43166); experiment: Inhibition of human carbonic anhydrase 7 preincubated for 15 mins by stopped flow CO2 hydration assay; procedure, shortened: as §1
Carbonic anhydrase 15 = biological target: T2, Carbonic anhydrase 15 (Mus musculus, UniProt Q99N23); experiment: Inhibition of mouse carbonic anhydrase 15 preincubated for 15 mins by stopped flow CO2 hydration assay; procedure, shortened: as §1
T2 sequence (Q99N23 whole entry): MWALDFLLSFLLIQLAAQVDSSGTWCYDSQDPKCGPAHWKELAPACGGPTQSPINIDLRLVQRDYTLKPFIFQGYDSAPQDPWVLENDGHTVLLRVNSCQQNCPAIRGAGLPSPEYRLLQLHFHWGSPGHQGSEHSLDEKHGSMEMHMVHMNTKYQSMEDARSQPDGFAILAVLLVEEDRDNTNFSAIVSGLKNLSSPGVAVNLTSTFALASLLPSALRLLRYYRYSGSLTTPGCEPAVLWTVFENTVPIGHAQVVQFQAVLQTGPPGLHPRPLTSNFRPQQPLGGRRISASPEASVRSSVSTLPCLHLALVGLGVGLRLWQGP

Carbonic anhydrase 9 [2] = biological target: T3, Carbonic anhydrase 9 (Homo sapiens, UniProt Q16790); experiment: Inhibition of transmembrane tumor-associated human carbonic anhydrase 9 preincubated for 15 mins by stopped flow CO2 hydration assay; procedure, shortened: as §1
Carbonic anhydrase 13 = Carbonic anhydrase 13 (Homo sapiens, UniProt Q8N1Q1); experiment: Inhibition of human carbonic anhydrase 13 preincubated for 15 mins by stopped flow CO2 hydration assay
Carbonic anhydrase 4 = Carbonic anhydrase 4 (Homo sapiens, UniProt P22748); experiment: Inhibition of human carbonic anhydrase 4 preincubated for 15 mins by stopped flow CO2 hydration assay
[3] = biological target: Carbonic anhydrase 5B, mitochondrial (Homo sapiens, UniProt Q9Y2D0); experiment: Inhibition of human carbonic anhydrase 5b preincubated for 15 mins by stopped flow CO2 hydration assay
Carbonic anhydrase 14 = Carbonic anhydrase 14 (Homo sapiens, UniProt Q9ULX7); experiment: Inhibition of human carbonic anhydrase 14 preincubated for 15 mins by stopped flow CO2 hydration assay
[4] = biological target: Carbonic anhydrase 5A, mitochondrial (Homo sapiens, UniProt P35218); experiment: Inhibition of human carbonic anhydrase 5a preincubated for 15 mins by stopped flow CO2 hydration assay
Carbonic anhydrase 3 = Carbonic anhydrase 3 (Homo sapiens, UniProt P07451); experiment: Inhibition of human carbonic anhydrase 3 preincubated for 15 mins by stopped flow CO2 hydration assay
Carbonic anhydrase 2 [5] = biological target: T4, Carbonic anhydrase 2 (Homo sapiens, UniProt P00918); experiment: Inhibition of cytosolic human carbonic anhydrase 2 preincubated for 15 mins by stopped flow CO2 hydration assay
Carbonic anhydrase 6 = Carbonic anhydrase 6 (Homo sapiens, UniProt P23280); experiment: Inhibition of human carbonic anhydrase 6 preincubated for 15 mins by stopped flow CO2 hydration assay
Carbonic anhydrase 1 [6] = biological target: T5, Carbonic anhydrase 1 (Homo sapiens, UniProt P00915); experiment: Inhibition of cytosolic human carbonic anhydrase 1 preincubated for 15 mins by stopped flow CO2 hydration assay
Carbonic anhydrase 12 [7] = biological target: T1, Carbonic anhydrase 12; experiment: Inhibition of transmembrane tumor-associated human carbonic anhydrase 12 preincubated for 12 hrs by stopped flow CO2 hydration assay
Procedure, shortened: (§2)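 Stopped-flow CO2 hydration, with phenol red 0.2 mM as indicator read at 557 nm. Buffer 20 mM Hepes pH 7.5 with 20 mM NaClO4 for ionic strength. Initial rates followed for 10–100 s, with uncatalyzed rates subtracted. Inhibitor stock 0.1 mM in water, diluted in assay buffer. Enzyme and inhibitor preincubated 12 h at 4 °C. KI by non-linear least squares, mean of at least three determinations.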

Carbonic anhydrase 2 [8] = biological target: T4, Carbonic anhydrase 2; experiment: Inhibition of cytosolic human carbonic anhydrase 2 preincubated for 12 hrs by stopped flow CO2 hydration assay; procedure, shortened: as §2
Carbonic anhydrase 1 [9] = biological target: T5, Carbonic anhydrase 1; experiment: Inhibition of cytosolic human carbonic anhydrase 1 preincubated for 12 hrs by stopped flow CO2 hydration assay; procedure, shortened: as §2
Carbonic anhydrase 9 [10] = biological target: T3, Carbonic anhydrase 9; experiment: Inhibition of transmembrane tumor-associated human carbonic anhydrase 9 preincubated for 12 hrs by stopped flow CO2 hydration assay; procedure, shortened: as §2

T1 sequence (O43570 whole entry): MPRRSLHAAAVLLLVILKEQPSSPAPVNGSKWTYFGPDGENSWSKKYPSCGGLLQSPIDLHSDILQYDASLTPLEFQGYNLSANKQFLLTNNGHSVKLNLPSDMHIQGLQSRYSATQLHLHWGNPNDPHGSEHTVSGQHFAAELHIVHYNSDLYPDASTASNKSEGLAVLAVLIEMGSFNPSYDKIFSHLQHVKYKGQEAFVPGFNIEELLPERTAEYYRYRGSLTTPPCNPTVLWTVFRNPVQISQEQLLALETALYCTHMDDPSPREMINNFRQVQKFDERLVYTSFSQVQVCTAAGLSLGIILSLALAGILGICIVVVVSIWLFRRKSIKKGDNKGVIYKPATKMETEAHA
T5 sequence (P00915 whole entry): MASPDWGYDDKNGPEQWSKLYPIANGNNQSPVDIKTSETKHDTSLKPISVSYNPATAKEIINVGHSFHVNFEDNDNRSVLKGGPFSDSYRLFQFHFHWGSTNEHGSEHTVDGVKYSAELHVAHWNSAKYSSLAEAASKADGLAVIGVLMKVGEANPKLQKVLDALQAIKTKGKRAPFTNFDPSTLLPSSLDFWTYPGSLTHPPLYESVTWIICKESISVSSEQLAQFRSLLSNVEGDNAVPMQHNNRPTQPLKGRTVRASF
Chain of Carbonic anhydrase 7 (P43166 whole entry): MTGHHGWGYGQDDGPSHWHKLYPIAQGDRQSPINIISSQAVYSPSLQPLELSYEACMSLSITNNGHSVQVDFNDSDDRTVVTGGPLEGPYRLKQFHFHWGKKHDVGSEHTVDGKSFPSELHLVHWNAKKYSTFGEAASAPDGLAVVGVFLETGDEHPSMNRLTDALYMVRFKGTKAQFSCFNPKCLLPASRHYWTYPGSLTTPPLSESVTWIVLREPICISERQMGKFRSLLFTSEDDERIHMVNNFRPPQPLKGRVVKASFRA
Chain of Carbonic anhydrase 14 (Q9ULX7 whole entry): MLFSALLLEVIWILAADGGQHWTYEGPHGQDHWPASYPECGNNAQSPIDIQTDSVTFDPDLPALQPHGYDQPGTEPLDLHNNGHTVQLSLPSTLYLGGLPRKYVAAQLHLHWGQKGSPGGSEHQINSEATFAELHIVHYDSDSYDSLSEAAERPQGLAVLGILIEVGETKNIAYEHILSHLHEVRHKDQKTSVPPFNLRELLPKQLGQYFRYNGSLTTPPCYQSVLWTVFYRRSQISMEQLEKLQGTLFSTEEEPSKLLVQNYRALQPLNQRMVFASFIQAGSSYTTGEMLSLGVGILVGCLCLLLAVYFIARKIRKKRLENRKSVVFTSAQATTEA
Chain of Carbonic anhydrase 5B, mitochondrial (Q9Y2D0 whole entry): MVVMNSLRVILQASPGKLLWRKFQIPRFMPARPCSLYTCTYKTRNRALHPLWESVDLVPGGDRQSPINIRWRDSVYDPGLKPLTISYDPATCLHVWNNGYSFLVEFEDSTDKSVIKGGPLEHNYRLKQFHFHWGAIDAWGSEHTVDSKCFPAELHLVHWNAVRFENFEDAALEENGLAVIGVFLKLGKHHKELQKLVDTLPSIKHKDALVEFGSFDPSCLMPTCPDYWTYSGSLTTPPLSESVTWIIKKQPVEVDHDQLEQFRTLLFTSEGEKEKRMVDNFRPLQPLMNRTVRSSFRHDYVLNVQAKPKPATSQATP
Chain of Carbonic anhydrase 13 (Q8N1Q1 whole entry): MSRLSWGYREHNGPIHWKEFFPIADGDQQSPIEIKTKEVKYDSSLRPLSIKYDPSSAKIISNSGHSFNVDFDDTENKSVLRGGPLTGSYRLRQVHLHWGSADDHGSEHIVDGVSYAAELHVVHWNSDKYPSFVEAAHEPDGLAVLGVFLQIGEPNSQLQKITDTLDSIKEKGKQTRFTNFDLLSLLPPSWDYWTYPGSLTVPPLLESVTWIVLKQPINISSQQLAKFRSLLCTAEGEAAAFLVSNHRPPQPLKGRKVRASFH
Chain of Carbonic anhydrase 4 (P22748 whole entry): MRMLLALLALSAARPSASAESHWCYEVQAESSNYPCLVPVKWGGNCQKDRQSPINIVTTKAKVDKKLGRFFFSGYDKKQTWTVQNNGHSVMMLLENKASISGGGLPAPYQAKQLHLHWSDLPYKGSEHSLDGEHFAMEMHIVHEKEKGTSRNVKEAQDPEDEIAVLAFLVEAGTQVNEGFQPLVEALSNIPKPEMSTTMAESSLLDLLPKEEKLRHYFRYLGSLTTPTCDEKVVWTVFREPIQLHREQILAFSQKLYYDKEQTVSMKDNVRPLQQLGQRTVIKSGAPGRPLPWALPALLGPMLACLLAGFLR
Chain of Carbonic anhydrase 3 (P07451 whole entry): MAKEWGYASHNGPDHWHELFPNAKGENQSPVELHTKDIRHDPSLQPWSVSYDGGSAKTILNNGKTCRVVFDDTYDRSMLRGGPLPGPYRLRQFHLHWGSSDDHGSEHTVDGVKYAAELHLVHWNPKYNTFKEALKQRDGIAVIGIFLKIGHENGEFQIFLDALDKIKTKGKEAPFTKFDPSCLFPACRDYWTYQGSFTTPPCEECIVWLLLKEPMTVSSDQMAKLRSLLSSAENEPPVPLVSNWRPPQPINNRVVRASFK
Chain of Carbonic anhydrase 6 (P23280 whole entry): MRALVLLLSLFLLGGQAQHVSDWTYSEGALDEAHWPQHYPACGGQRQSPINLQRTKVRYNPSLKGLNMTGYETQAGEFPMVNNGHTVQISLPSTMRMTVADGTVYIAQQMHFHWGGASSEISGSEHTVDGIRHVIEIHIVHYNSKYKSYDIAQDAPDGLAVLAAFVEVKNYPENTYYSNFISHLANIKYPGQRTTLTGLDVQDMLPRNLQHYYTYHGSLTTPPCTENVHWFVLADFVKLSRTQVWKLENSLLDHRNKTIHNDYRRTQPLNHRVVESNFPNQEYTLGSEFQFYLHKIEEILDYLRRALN
Chain of Carbonic anhydrase 5A, mitochondrial (P35218 whole entry): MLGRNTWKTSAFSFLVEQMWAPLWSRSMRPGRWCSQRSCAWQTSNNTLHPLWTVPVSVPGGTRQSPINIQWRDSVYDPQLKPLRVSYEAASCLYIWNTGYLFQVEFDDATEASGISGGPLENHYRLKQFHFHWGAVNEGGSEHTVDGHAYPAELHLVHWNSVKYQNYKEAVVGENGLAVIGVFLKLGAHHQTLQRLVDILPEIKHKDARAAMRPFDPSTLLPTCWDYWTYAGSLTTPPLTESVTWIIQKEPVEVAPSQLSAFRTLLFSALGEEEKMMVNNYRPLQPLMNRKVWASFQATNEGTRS

SMILES | Ki (Carbonic anhydrase 12 [1]) [µM] | Ki (Carbonic anhydrase 7) [µM] | Ki (Carbonic anhydrase 15) [µM] | Ki (Carbonic anhydrase 9 [2]) [µM] | Ki (Carbonic anhydrase 13) [µM] | Ki (Carbonic anhydrase 4) [µM] | Ki [3] [µM] | Ki (Carbonic anhydrase 14) [µM] | Ki [4] [µM] | Ki (Carbonic anhydrase 3) [µM] | Ki (Carbonic anhydrase 2 [5]) [µM] | Ki (Carbonic anhydrase 6) [µM] | Ki (Carbonic anhydrase 1 [6]) [µM] | Ki (Carbonic anhydrase 12 [7]) [µM] | Ki (Carbonic anhydrase 2 [8]) [µM] | Ki (Carbonic anhydrase 1 [9]) [µM] | Ki (Carbonic anhydrase 9 [10]) [µM]
Nc1oc2ccc(Cl)cc2c(=O)c1-c1ccc(Cl)cc1 | 9.31 | 7.95 | 3.75 | 3.4 |  |  |  |  |  |  |  |  |  |  |  |  | 
COc1ccc(-c2c(N)oc3ccc(Cl)cc3c2=O)cc1 | 6.49 | 6.75 | 1.65 | 2.41 |  |  |  |  |  |  |  |  |  |  |  |  | 
Oc1ccc(C=Cc2cc(O)cc(O)c2)cc1 (mixture of isomers) | 8.13 | 8.98 | 2.57 | 9.53 | 8.25 | 4.01 | 3.24 | 1.95 | 2.86 | 6.75 | 1.75 | 8.63 |  |  |  |  | 
O=c1cc(-c2ccccc2)oc2cc(O)ccc12 [7-HYDROXYFLAVONE] | 8.4 |  |  | 4.92 |  |  |  |  |  |  | 2.24 |  | 3.37 | 8.51 | 2.32 | 3.43 | 4.85
O=c1cc(-c2ccccc2)oc2cc(O)cc(O)c12 [CHRYSIN] | 8.96 |  |  | 2.65 |  |  |  |  |  |  | 4.38 |  | 5.49 | 9.07 | 4.31 | 5.42 | 2.71
O=c1cc(-c2ccccc2)oc2ccccc12 [FLAVONE] | 7.22 |  |  | 4.13 |  |  |  |  |  |  | 8.71 |  | 1.89 | 7.33 | 8.8 | 1.88 | 4.22
O=c1c(O)c(-c2ccccc2)oc2ccccc12 [FLAVONOL] | 6.59 |  |  | 5.54 |  |  |  |  |  |  | 9.3 |  | 5.21 | 6.65 | 9.2 | 5.1 | 5.63
